Converted amounts (≈) assume the structure as drawn.
Columns and labels:
Type in all cases: functional
Staphylococcus aureus [1] = assay: Antimicrobial activity against Staphylococcus aureus ATCC 25923 after 16 to 18 hrs by agar dilution method
In short: (§1)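 Agar dilution following NCCLS/CLSI, with twofold serial dilutions of the compounds and reference drugs in Mueller-Hinton agar. Inocula were overnight cultures (16-18 h, 37 °C) adjusted to 0.5 McFarland. Compounds were dissolved in DMSO, which served as the control. MIC was taken as the lowest concentration preventing viable growth after 16-18 h incubation.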

Escherichia coli = assay: Antimicrobial activity against Escherichia coli ATCC 25922 after 16 to 18 hrs by agar dilution method; in short: as §1
Pseudomonas aeruginosa = assay: Antimicrobial activity against Pseudomonas aeruginosa ATCC 27853 after 16 to 18 hrs by agar dilution method; in short: as §1
Staphylococcus aureus [2] = assay: Antimicrobial activity against Staphylococcus aureus isolate 7 after 16 to 18 hrs by agar dilution method
In short: (§2)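 Agar dilution MIC on Mueller-Hinton agar with the test agents mixed into the medium. MIC was read as the lowest concentration preventing viable growth after 16–18 h incubation.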

Staphylococcus aureus [3] = assay: Antimicrobial activity against Staphylococcus aureus isolate 8 after 16 to 18 hrs by agar dilution method; in short: as §2
Staphylococcus aureus [4] = assay: Antimicrobial activity against Staphylococcus aureus isolate 9 after 16 to 18 hrs by agar dilution method
Staphylococcus aureus [5] = assay: Antimicrobial activity against Staphylococcus aureus isolate 10 after 16 to 18 hrs by agar dilution method
Staphylococcus aureus [6] = assay: Antimicrobial activity against methicillin-resistant Staphylococcus aureus isolate 1 after 16 to 18 hrs by agar dilution method; in short: as §2
Staphylococcus aureus [7] = assay: Antimicrobial activity against methicillin-resistant Staphylococcus aureus isolate 2 after 16 to 18 hrs by agar dilution method; in short: as §2
Staphylococcus aureus [8] = assay: Antimicrobial activity against methicillin-resistant Staphylococcus aureus isolate 3 after 16 to 18 hrs by agar dilution method; in short: as §2
Staphylococcus aureus [9] = assay: Antimicrobial activity against methicillin-resistant Staphylococcus aureus isolate 4 after 16 to 18 hrs by agar dilution method; in short: as §2
Staphylococcus aureus [10] = assay: Antimicrobial activity against methicillin-resistant Staphylococcus aureus isolate 5 after 16 to 18 hrs by agar dilution method; in short: as §2
Staphylococcus aureus [11] = assay: Antimicrobial activity against Staphylococcus aureus isolate 1 after 16 to 18 hrs by agar dilution method
Staphylococcus aureus [12] = assay: Antimicrobial activity against Staphylococcus aureus isolate 2 after 16 to 18 hrs by agar dilution method; in short: as §2
Staphylococcus aureus [13] = assay: Antimicrobial activity against Staphylococcus aureus isolate 3 after 16 to 18 hrs by agar dilution method
Staphylococcus aureus [14] = assay: Antimicrobial activity against Staphylococcus aureus isolate 4 after 16 to 18 hrs by agar dilution method
Staphylococcus aureus [15] = assay: Antimicrobial activity against Staphylococcus aureus isolate 5 after 16 to 18 hrs by agar dilution method
Staphylococcus aureus [16] = assay: Antimicrobial activity against Staphylococcus aureus isolate 6 after 16 to 18 hrs by agar dilution method

Row | Compound | MIC (Staphylococcus aureus [1]) [µg/mL] | MIC (Escherichia coli) [µg/mL] | MIC (Pseudomonas aeruginosa) [µg/mL] | further results
1 | Cc1ccc(C(=O)C/C=N/NC(N)=S)cc1 | > 64 | > 64 | > 64 | 
2 | NC(=O)N/N=C/CC(=O)c1ccccc1 | > 64 | > 64 | > 64 | 
3 | C[C@H]1COc2c(N3CCN(C)CC3)c(F)cc3c(=O)c(C(=O)O)cn1c23.C[C@H]1COc2c(N3CCN(C)CC3)c(F)cc3c(=O)c(C(=O)O)cn1c23.O [LEVOFLOXACIN] | 0.25 | 0.025 | 0.5 | MIC (Staphylococcus aureus [2]): 0.25 µg/mL; MIC (Staphylococcus aureus [3]): 0.25 µg/mL; MIC (Staphylococcus aureus [4]): 0.25 µg/mL; MIC (Staphylococcus aureus [5]): 0.5 µg/mL; MIC (Staphylococcus aureus [6]): 8 µg/mL; MIC (Staphylococcus aureus [7]): 8 µg/mL; MIC (Staphylococcus aureus [8]): 16 µg/mL; MIC (Staphylococcus aureus [9]): 16 µg/mL; MIC (Staphylococcus aureus [10]): 16 µg/mL; MIC (Staphylococcus aureus [11]): 0.25 µg/mL; MIC (Staphylococcus aureus [12]): 0.5 µg/mL; MIC (Staphylococcus aureus [13]): 0.25 µg/mL; MIC (Staphylococcus aureus [14]): 0.25 µg/mL; MIC (Staphylococcus aureus [15]): 0.125 µg/mL; MIC (Staphylococcus aureus [16]): 0.5 µg/mL
4 | CC[C@H]1OC(=O)[C@H](C)[C@@H](O[C@H]2C[C@@](C)(OC)[C@@H](O)[C@H](C)O2)[C@H](C)[C@@H](O[C@@H]2O[C@H](C)C[C@H](N(C)C)[C@H]2O)[C@](C)(OC)C[C@@H](C)C(=O)[C@H](C)[C@@H](O)[C@]1(C)O [CLARITHROMYCIN] | 0.12 (≈ 0.16 µM) | 32 (≈ 42.8 µM) | > 64 | 
5 | CCO/N=C(/C/C=N/OCC)c1ccc(CC)cc1 | 32 (≈ 122 µM) | > 64 | > 64 | 
6 | CO/N=C/CC(=O)c1ccccc1 | 64 (≈ 361 µM) | > 64 | > 64 | 
7 | CCCCCc1ccc(C(=O)CC(O)S(=O)(=O)[O-])cc1.[Na+] (configuration not stated) | > 64 | > 64 | > 64 | 
8 | CCCCCCCCCC(=O)CC(O)S(=O)(=O)[O-].[Na+] (configuration not stated) [SODIUM HOUTTUYFONATE] |  |  |  | MIC (Staphylococcus aureus [2]): 64 µg/mL; MIC (Staphylococcus aureus [3]): 64 µg/mL; MIC (Staphylococcus aureus [4]): 64 µg/mL; MIC (Staphylococcus aureus [5]): 32 µg/mL; MIC (Staphylococcus aureus [11]): 64 µg/mL; MIC (Staphylococcus aureus [12]): 64 µg/mL; MIC (Staphylococcus aureus [13]): 64 µg/mL; MIC (Staphylococcus aureus [14]): 64 µg/mL; MIC (Staphylococcus aureus [15]): 32 µg/mL; MIC (Staphylococcus aureus [16]): 64 µg/mL
9 | CCCCCc1ccc(/C(C/C=N/OCC)=N\OCC)cc1 | 64 (≈ 210 µM) | > 64 | > 64 | 
10 | Cc1ccc(C(=O)C/C=N/O)cc1 | 64 (≈ 361 µM) | > 64 | > 64 | 
11 | CCc1ccc(/C(C/C=N/OC)=N\OC)cc1 | 32 (≈ 137 µM) | > 64 | > 64 | 
12 | CCCCCc1ccc(C(=O)C/C=N/OC)cc1 | 4 (≈ 16.2 µM) | 64 (≈ 259 µM) | 64 (≈ 259 µM) | 
13 | CO/N=C/CC(=O)c1ccc(C(C)C)cc1 | 2 (≈ 9.12 µM) | > 64 | > 64 | MIC (Staphylococcus aureus [6]): 8 µg/mL (≈ 36.5 µM); MIC (Staphylococcus aureus [7]): 8 µg/mL (≈ 36.5 µM); MIC (Staphylococcus aureus [8]): 8 µg/mL (≈ 36.5 µM); MIC (Staphylococcus aureus [9]): 8 µg/mL (≈ 36.5 µM); MIC (Staphylococcus aureus [10]): 4 µg/mL (≈ 18.2 µM)
14 | CCO/N=C/CC(=O)c1ccc(C(C)C)cc1 | 1 (≈ 4.29 µM) | > 64 | > 64 | MIC (Staphylococcus aureus [2]): 8 µg/mL (≈ 34.3 µM); MIC (Staphylococcus aureus [3]): 8 µg/mL (≈ 34.3 µM); MIC (Staphylococcus aureus [4]): 4 µg/mL (≈ 17.1 µM); MIC (Staphylococcus aureus [5]): 4 µg/mL (≈ 17.1 µM); MIC (Staphylococcus aureus [6]): 16 µg/mL (≈ 68.6 µM); MIC (Staphylococcus aureus [7]): 8 µg/mL (≈ 34.3 µM); MIC (Staphylococcus aureus [8]): 8 µg/mL (≈ 34.3 µM); MIC (Staphylococcus aureus [9]): 16 µg/mL (≈ 68.6 µM); MIC (Staphylococcus aureus [10]): 8 µg/mL (≈ 34.3 µM); MIC (Staphylococcus aureus [11]): 4 µg/mL (≈ 17.1 µM); MIC (Staphylococcus aureus [12]): 16 µg/mL (≈ 68.6 µM); MIC (Staphylococcus aureus [13]): 4 µg/mL (≈ 17.1 µM); MIC (Staphylococcus aureus [14]): 2 µg/mL (≈ 8.57 µM); MIC (Staphylococcus aureus [15]): 1 µg/mL (≈ 4.29 µM); MIC (Staphylococcus aureus [16]): 4 µg/mL (≈ 17.1 µM)
15 | O=C(C/C=N/O)c1ccccc1 | 64 (≈ 392 µM) | > 64 | > 64 | 
16 | CO/N=C(/C/C=N/OC)c1ccc(C(C)C)cc1 | 32 (≈ 129 µM) | > 64 | > 64 | 
17 | CCO/N=C/CC(=O)c1ccc(CC)cc1 | 4 (≈ 18.2 µM) | > 64 | > 64 | 
18 | CC(C)c1ccc(C(=O)CC(O)S(=O)(=O)[O-])cc1.[Na+] (configuration not stated) | > 64 | > 64 | > 64 | 
19 | CCO/N=C(/C/C=N/OCC)c1ccc(C(C)C)cc1 | 32 (≈ 116 µM) | > 64 | > 64 | 
20 | NC(=S)N/N=C/CC(=O)c1ccccc1 | > 64 | > 64 | > 64 | 
21 | CCc1ccc(C(=O)C/C=N/OC)cc1 | 4 (≈ 19.5 µM) | > 64 | > 64 | 
22 | CO/N=C/CC(=O)c1ccc(C)cc1 | 4 (≈ 20.9 µM) | 64 (≈ 335 µM) | 64 (≈ 335 µM) | MIC (Staphylococcus aureus [6]): 8 µg/mL (≈ 41.8 µM); MIC (Staphylococcus aureus [7]): 8 µg/mL (≈ 41.8 µM); MIC (Staphylococcus aureus [8]): 8 µg/mL (≈ 41.8 µM); MIC (Staphylococcus aureus [9]): 8 µg/mL (≈ 41.8 µM); MIC (Staphylococcus aureus [10]): 8 µg/mL (≈ 41.8 µM)
23 | CCCCCc1ccc(C(=O)C/C=N/OCC)cc1 | 4 (≈ 15.3 µM) | > 64 | > 64 | 
24 | CCCCCc1ccc(/C(C/C=N/OC)=N\OC)cc1 | 64 (≈ 232 µM) | > 64 | > 64 | 
25 | CCO/N=C/CC(=O)c1ccc(C)cc1 | 4 (≈ 19.5 µM) | 64 (≈ 312 µM) | 64 (≈ 312 µM) | 
26 | O=CCC(=O)c1ccccc1 | > 64 | > 64 | > 64 | 
27 | CCCCCCCCCC(=O)CC=O [HOUTTUYNIN] | 32 (≈ 161 µM) |  |  | MIC (Staphylococcus aureus [6]): 16 µg/mL (≈ 80.7 µM); MIC (Staphylococcus aureus [7]): 16 µg/mL (≈ 80.7 µM); MIC (Staphylococcus aureus [8]): 16 µg/mL (≈ 80.7 µM); MIC (Staphylococcus aureus [9]): 16 µg/mL (≈ 80.7 µM); MIC (Staphylococcus aureus [10]): 16 µg/mL (≈ 80.7 µM)
28 | Cc1ccc(C(=O)CC=O)cc1 | > 64 | > 64 | > 64 | 
29 | Cc1ccc(C(=O)C/C=N/NC(N)=O)cc1 | > 64 | > 64 | > 64 | 
